Measurements: ChEMBL document CHEMBL2202955, “Identification of Potent, Selective, Cell-Active Inhibitors of the Histone Lysine Methyltransferase EZH2” (ACS Med Chem Lett, 2012)

Legend:
[1] = molecular target: Histone-lysine N-methyltransferase EZH2 (Homo sapiens, UniProt Q15910); assay: Inhibition of EZH2-mediated nuclear H3K27 methylation in human HCC1806 cells after 72 hrs by immunofluorescence analysis; assay type: cell-based
Summary of the method: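 HCC1806 breast cancer cells were exposed to compound for 72 h. Nuclear H3K27me3 was quantified by an immunofluorescence imaging assay and normalized to total H3. Values are the mean of at least three independent replicates.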

[2] = molecular target: EZH2/SUZ12/EED/RBBP7/RBBP4; assay: Inhibition of PRC2 complex of FLAG-EZH2, EED, SUZ12, AEBP2 and RbAp48 using histone H3 peptide (21 to 44) as substrate and [3H]SAM after 30 mins; assay type: protein-complex assay; conditions: read-out: Ki(app)

Histone-lysine N-methyltransferase EZH2, sequence (Q15910 whole entry): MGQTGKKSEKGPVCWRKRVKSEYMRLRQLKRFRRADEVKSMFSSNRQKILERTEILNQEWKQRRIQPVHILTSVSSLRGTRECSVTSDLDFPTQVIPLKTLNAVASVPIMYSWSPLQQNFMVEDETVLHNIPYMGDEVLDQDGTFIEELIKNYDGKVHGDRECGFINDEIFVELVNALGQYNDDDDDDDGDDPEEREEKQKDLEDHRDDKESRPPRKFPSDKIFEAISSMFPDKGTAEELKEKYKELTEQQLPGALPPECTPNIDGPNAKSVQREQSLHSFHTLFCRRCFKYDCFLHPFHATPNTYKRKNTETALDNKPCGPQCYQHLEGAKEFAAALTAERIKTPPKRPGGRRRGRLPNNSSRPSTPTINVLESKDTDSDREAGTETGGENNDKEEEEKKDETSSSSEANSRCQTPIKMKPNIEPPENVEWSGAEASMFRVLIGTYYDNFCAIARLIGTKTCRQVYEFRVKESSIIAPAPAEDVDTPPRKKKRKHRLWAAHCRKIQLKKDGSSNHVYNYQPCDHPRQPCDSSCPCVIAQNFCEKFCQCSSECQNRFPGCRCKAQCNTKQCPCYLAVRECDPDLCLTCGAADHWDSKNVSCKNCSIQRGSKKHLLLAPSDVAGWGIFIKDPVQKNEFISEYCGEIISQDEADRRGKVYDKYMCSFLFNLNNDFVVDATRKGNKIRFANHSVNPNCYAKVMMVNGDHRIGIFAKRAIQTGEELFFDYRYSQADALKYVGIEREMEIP

Cc1cc(C)c(CNC(=O)c2cc(-c3ccnc(N4CCN(C)CC4)c3)cc3c2cnn3C(C)C)c(=O)[nH]1
IC50 [1]: 2000 nM
Ki [2]: 14 nM

Cc1cc(C)c(CNC(=O)c2cc(C3CC3)cc3c2cnn3C(C)C)c(=O)[nH]1
IC50 [1]: 2510 nM
Ki [2]: 74 nM
